Values belong to the compound of their own block, whether it stands above or below them.
Legend:
[1] = species on record: Rattus norvegicus; assay: Biodistribution of [11C]-CGP- 12388 (10 minutes post injection) in heart of male wistar rats; type: ADME, organism-based; conditions: in vivo
How it was run: (§1)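 Male Wistar rats (200 ± 20 g) under pentobarbital anesthesia (60 mg/kg ip) got iv saline (controls, n = 4) or 500 μg (±)-propranolol (blocking, n = 4) <1 min before the tracer. Tracer dose was 1 MBq (30 pmol) in 0.3 mL. Rats were killed by heart extirpation at 10 min and tissues counted. Plasma was spun 3 min at 1000g. Uptake is given as DAR, mean ± SD.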

[2] = Partition coefficient (logP); type: physicochemical; conditions: octanol/water
How it was run: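 50-100 μCi of tracer in 0.1 M phosphate buffer pH 7.4 (5 mL) plus n-octanol (5 mL). Shaken vigorously for 30 min at 37 °C, five mixtures. 100 μL of each layer gamma-counted. log P from the octanol/water count ratio, n = 5. A calculated value was also obtained with Pallas 1.2.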

[3] = species on record: Rattus norvegicus; assay: Biodistribution of [11C]-CGP- 12388 (10 minutes post injection) in lung of male wistar rats; type: ADME, organism-based; conditions: in vivo; how it was run: as §1
[4] = species on record: Rattus norvegicus; assay: Biodistribution of [11C]-CGP- 12388 (10 minutes post injection) in spleen of male wistar rats; type: ADME, organism-based; conditions: in vivo; how it was run: as §1
[5] = species on record: Rattus norvegicus; assay: Biodistribution of [11C]-CGP- 12388 (60 minutes post injection) in muscle of male wistar rats; type: ADME, organism-based, Muscle tissue; conditions: in vivo, 1 h
How it was run: (§2)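 Wistar males (200 ± 20 g) were given pentobarbital 60 mg/kg ip, plus 15-20 mg/kg if needed before dissection. Saline controls (n = 6) or 500 μg (±)-propranolol iv blocking rats (n = 4) were pretreated <1 min before 1 MBq (30 pmol) tracer in 0.3 mL. Sacrifice and dissection were at 60 min. DAR = (cpm/g tissue)/(injected cpm/g body weight); mean ± SD.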

[6] = species on record: Rattus norvegicus; assay: Biodistribution of [11C]-CGP- 12388 (10 minutes post injection) in plasma of male wistar rats; type: ADME, organism-based; conditions: in vivo; how it was run: as §1
[7] = species on record: Rattus norvegicus; assay: Biodistribution of [11C]-CGP- 12388 (60 minutes post injection) in spleen of male wistar rats; type: ADME, organism-based; conditions: in vivo, 1 h; how it was run: as §2
[8] = species on record: Rattus norvegicus; assay: Biodistribution of [11C]-CGP- 12388 (60 minutes post injection) in fat of male wistar rats; type: ADME, organism-based, Adipose tissue; conditions: in vivo, 1 h; how it was run: as §2
[9] = species on record: Rattus norvegicus; assay: Biodistribution of [11C]-CGP- 12388 (10 minutes post injection) in kidney of male wistar rats; type: ADME, organism-based; conditions: in vivo; how it was run: as §1
[10] = species on record: Rattus norvegicus; assay: Biodistribution of [11C]-CGP- 12388 (10 minutes post injection) in intestine of male wistar rats; type: ADME, organism-based; conditions: in vivo; how it was run: as §1
[11] = species on record: Rattus norvegicus; assay: Biodistribution of [11C]-CGP- 12388 (10 minutes post injection) in red blood cells of male wistar rats; type: ADME, organism-based; conditions: in vivo; how it was run: as §1
[12] = species on record: Rattus norvegicus; assay: Biodistribution of [11C]-CGP- 12388 (10 minutes post injection) in liver of male wistar rats; type: ADME, organism-based; conditions: in vivo; how it was run: as §1
[13] = species on record: Rattus norvegicus; assay: Biodistribution of [11C]-CGP- 12388 (10 minutes post injection) in trachea of male wistar rats; type: ADME, organism-based; conditions: in vivo; how it was run: as §1
[14] = species on record: Rattus norvegicus; assay: Biodistribution of [11C]-CGP- 12388 (60 minutes post injection) in plasma of male wistar rats; type: ADME, organism-based; conditions: in vivo, 1 h; how it was run: as §2
[15] = species on record: Rattus norvegicus; assay: Biodistribution of [11C]-CGP- 12388 (10 minutes post injection) in fat of male wistar rats; type: ADME, organism-based, Adipose tissue; conditions: in vivo; how it was run: as §1
[16] = species on record: Rattus norvegicus; assay: Biodistribution of [11C]-CGP- 12388 (60 minutes post injection) in liver of male wistar rats; type: ADME, organism-based; conditions: in vivo, 1 h; how it was run: as §2
[17] = species on record: Rattus norvegicus; assay: Biodistribution of [11C]-CGP- 12388 (60 minutes post injection) in lung of male wistar rats; type: ADME, organism-based; conditions: in vivo, 1 h; how it was run: as §2
[18] = species on record: Rattus norvegicus; assay: Biodistribution of [11C]-CGP- 12388 (60 minutes post injection) in heart of male wistar rats; type: ADME, organism-based; conditions: in vivo, 1 h; how it was run: as §2
[19] = species on record: Rattus norvegicus; assay: Biodistribution of [11C]-CGP- 12388 (60 minutes post injection) in cortex of male wistar rats; type: ADME, organism-based; conditions: in vivo, 1 h; how it was run: as §2
[20] = species on record: Rattus norvegicus; assay: Biodistribution of [11C]-CGP- 12388 (60 minutes post injection) in kidney of male wistar rats; type: ADME, organism-based; conditions: in vivo, 1 h; how it was run: as §2
[21] = species on record: Rattus norvegicus; assay: Biodistribution of [11C]-CGP- 12388 (10 minutes post injection) in muscle of male wistar rats; type: ADME, organism-based, Muscle tissue; conditions: in vivo; how it was run: as §1
[22] = species on record: Rattus norvegicus; assay: Biodistribution of [11C]-CGP- 12388 (60 minutes post injection) in red blood cells of male wistar rats; type: ADME, organism-based; conditions: in vivo, 1 h; how it was run: as §2
[23] = species on record: Rattus norvegicus; assay: Biodistribution of [11C]-CGP- 12388 (10 minutes post injection) in cortex of male wistar rats; type: ADME, organism-based; conditions: in vivo; how it was run: as §1
[24] = species on record: Rattus norvegicus; assay: Biodistribution of [11C]-CGP- 12388 (60 minutes post injection) in trachea of male wistar rats; type: ADME, organism-based; conditions: in vivo, 1 h; how it was run: as §2
[25] = species on record: Rattus norvegicus; assay: Biodistribution of [11C]-CGP- 12388 (60 minutes post injection) in cerebellum of male wistar rats; type: ADME, organism-based; conditions: in vivo, 1 h; how it was run: as §2
[26] = species on record: Rattus norvegicus; assay: Biodistribution of [11C]-CGP- 12388 (60 minutes post injection) in intestine bone of male wistar rats; type: ADME, organism-based; conditions: in vivo, 1 h, in the assay text read “intestine” for “intestine bone”; how it was run: as §2
[27] = species on record: Rattus norvegicus; assay: Biodistribution of [11C]-CGP- 12388 (60 minutes post injection) in bone of male wistar rats; type: ADME, organism-based, Bone element; conditions: in vivo, 1 h; how it was run: as §2
[28] = species on record: Rattus norvegicus; assay: Biodistribution of [11C]-CGP- 12388 (10 minutes post injection) in cerebellum of male wistar rats; type: ADME, organism-based; conditions: in vivo; how it was run: as §1
[29] = species on record: Rattus norvegicus; assay: Biodistribution of [11C]-CGP- 12388 (10 minutes post injection) in bone of male wistar rats; type: ADME, organism-based, Bone element; conditions: in vivo; how it was run: as §1

DAR [1]: 0.94 | logP [2]: -0.5 | DAR [3]: 2.3
Compound: [3H]c1cc([3H])c2c(c1OCC(O)CNC(C)(C)C)=NC(=O)N=2 (configuration not stated)

DAR [4]: 0.78 | DAR [5]: 0.36 | DAR [6]: 0.5 | DAR [7]: 0.49 | DAR [8]: 0.26 | DAR [9]: 2.44 | DAR [10]: 0.55 | DAR [11]: 0.7 | DAR [12]: 1.65 | DAR [13]: 0.7 | DAR [14]: 0.4 | DAR [15]: 0.16 | DAR [1]: 0.72 | DAR [16]: 0.68 | DAR [17]: 0.88 | DAR [18]: 0.76 | DAR [19]: 0.25 | DAR [20]: 0.94 | DAR [21]: 0.23 | DAR [22]: 0.49 | DAR [23]: 0.07 | logP [2]: -0.64 | DAR [24]: 0.86 | DAR [25]: 0.26 | DAR [26]: 1.14 | DAR [27]: 0.23 | DAR [3]: 1.26 | DAR [28]: 0.09 | DAR [29]: 0.2
Compound: C[11CH](C)NC[C@H](O)COc1cccc2[nH]c(O)nc12

Source: ChEMBL document CHEMBL1130239, “Synthesis and evaluation of (S)-4-(3-(2'-[11C]isopropylamino)-2-hydroxypropoxy) -2H-benzimidazol -2-one ((S)-[11C]CGP 12388) and (S)-4-(3-((1'-[18F]-fluoroisopropyl)amino)-2-hydroxypropoxy) -2H- benzimidazol-2-one ((S)-[18F]fluoro-CGP 12388) for visualization of beta-adrenoceptors with positron …” (J Med Chem, 1997)
